For data set [1], the target named is T1, Prostaglandin D2 receptor 2 (Homo sapiens, UniProt Q9Y5Y4).
T1 sequence (Q9Y5Y4 whole entry): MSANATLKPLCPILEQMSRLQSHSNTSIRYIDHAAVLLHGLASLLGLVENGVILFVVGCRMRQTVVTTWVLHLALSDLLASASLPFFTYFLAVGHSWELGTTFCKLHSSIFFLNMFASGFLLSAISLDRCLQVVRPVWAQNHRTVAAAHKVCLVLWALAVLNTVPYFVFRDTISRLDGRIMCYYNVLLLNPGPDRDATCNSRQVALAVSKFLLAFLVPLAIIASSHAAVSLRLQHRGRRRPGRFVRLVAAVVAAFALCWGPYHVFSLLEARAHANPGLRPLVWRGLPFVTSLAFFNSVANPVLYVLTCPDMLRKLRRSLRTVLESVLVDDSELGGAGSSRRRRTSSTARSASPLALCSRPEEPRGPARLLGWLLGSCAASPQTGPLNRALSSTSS
In words: Displacement of [3H]PGD2 from human CRTH2 receptor expressed in CHO cells. Type of data set: cell-based. In a few lines:
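Scintillation proximity competition assay: 2–5 µg human or mouse CRTH2 membranes (nitrogen-cavitation, differential centrifugation) with WGA-SPA beads and 1.5 nM [3H]PGD2 in 10 mM HEPES/KOH pH 7.4, 10 mM MnCl2, protease inhibitors, 1% Me2SO, 90 min shaking at room temperature. Nonspecific binding with 1 µM PGD2. Ki by Cheng–Prusoff, mean of ≥3 independent experiments.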
(Displacement assays read how much labelled ligand stays bound in the presence of the test substance.)

For data set [2], the target named is T1, Prostaglandin D2 receptor 2. In words: Antagonist activity at human CRTH2 receptor expressed in CHO cell membrane by [35S]GTP-gamma-S binding assay. Type of data set: functional, cell membranes. Summed up: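 [35S]GTPγS binding at 30 °C on 10 µg human CRTH2 membranes in 20 mM HEPES/KOH pH 7.4, 10 mM MgCl2, 10 µg/mL saponin, 3 µM GDP, 150 mM NaCl, 2% Me2SO. PGD2 preincubation 10 min (antagonist mode: 80 nM PGD2), then 0.15 nM [35S]GTPγS for 30 min. Nonspecific binding with 10 µM GTPγS; stopped by centrifugation, scintillation counting.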
(In general: GTPγS is a poorly hydrolysed GTP analogue; its binding reports G protein activation.)

Data set [3] can be described thus: Intrinsic clearance per mg of protein in human liver microsomes at 3 uM. It counts as ADME, Microsome. Summed up: (§1)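 Rat or human liver microsomes (0.5 mg/mL final) in 0.1 M phosphate pH 7.4 with 3 µM compound (1% DMSO), preincubated at 37 °C, started with 1 mM NADPH. Quenched with cold acetonitrile at 0, 15, 30, 45 min; LC/MS-MS of compound disappearance gives intrinsic clearance.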
For orientation: Liver microsomes are vesicles of endoplasmic reticulum, rich in cytochrome P450 enzymes.

Data set [4] is described as follows: Intrinsic clearance per mg of protein in rat liver microsomes at 3 uM. Type of data set: ADME, Microsome. In a few lines:
as §1

The nature of data set [5]: Lipophilicity, log D of the compound. It counts as physicochemical. Conditions: octanol/water.

In general, Ki refers to a dissociation constant, usually derived from enzyme kinetics or from competition with a known ligand. Low values mean a stronger hold on the target, high ones a looser hold on the target. As for `O=C(O)CN1C(=O)C2(CC(=O)N(Cc3ccccc3)C2=O)c2cc(F)ccc21` (stereo unspecified), in data set [1], the Ki worked out at 712 nM. One may read the IC50 as the concentration at which inhibition is half-maximal. Regarding `Cc1noc(C)c1CN1C(=O)CC2(C1=O)C(=O)N(CC(=O)O)c1ccc(Cl)cc12` (stereo unspecified), affinity in data set [1] was put at a Ki of 51 nM. The same compound displayed an IC50 in data set [2] of 220 nM.

`O=C(O)CN1C(=O)C2(CC(=O)N(Cc3cc(Cl)cc(Cl)c3)C2=O)c2cc(Cl)ccc21` (stereo unspecified) displayed an inhibition constant (Ki) in data set [1] of 36 nM. Further, the IC50 in data set [2] turned out to be 82 nM. The corresponding values for `O=C(O)CN1C(=O)C2(CC(=O)N(Cc3ccccc3F)C2=O)c2cc(Cl)ccc21` (stereo unspecified) are 37 nM and 212 nM. In turn, `CN1C(=O)C2(CC(=O)N(Cc3ccccc3)C2=O)c2cc(Cl)ccc21` (stereo unspecified) had a Ki in data set [1] of 11600 nM.

In the case of `COc1ccc(-c2nc(CN3C(=O)CC4(C3=O)C(=O)N(CC(=O)O)c3ccc(Cl)cc34)no2)cc1` (stereo unspecified), the Ki in data set [1] stood at 212 nM. On the same count and under the same terms, then `COCCOCN1C(=O)CC2(C1=O)C(=O)N(CC(=O)O)c1ccc(F)cc12` (stereo unspecified), with 3830 nM.

In general, microsomal CLint refers to the rate of metabolic loss divided by the concentration. A high value points to faster metabolism. The term logD denotes the decadic logarithm of the distribution of all forms, ionised or not, between an organic phase and buffer at a given pH. For the compound `O=C(O)CN1C(=O)C2(CC(=O)N(Cc3cc(F)cc(Cl)c3)C2=O)c2cc(Cl)ccc21` (stereo unspecified), in data set [1], the Ki amounted to 20 nM. The microsomal CLint at 3 µM was found to be 10 µL/min/mg in data set [3] and 8 µL/min/mg in data set [4]. Moreover, in data set [5], the logD was -0.2. In the case of `COc1ccccc1CN1C(=O)CC2(C1=O)C(=O)N(CC(=O)O)c1ccc(Cl)cc12` (stereo unspecified), the Ki in data set [1] amounted to 233 nM. A word on the EC50: it is the midpoint of the concentration-response curve. Regarding `O=C(O)CCCN1C(=O)C2(CC(=O)N(Cc3ccccc3F)C2=O)c2cc(Cl)ccc21` (stereo unspecified), the Ki in data set [1] turned out to be 1760 nM. Moreover, the EC50 in data set [2] is 2200 nM.

In data set [1], `C=CCN1C(=O)CC2(C1=O)C(=O)N(CCCC(=O)O)c1ccc(F)cc12` (stereo unspecified) registered a Ki of 4130 nM. `Cc1onc(-c2ccccc2)c1CN1C(=O)CC2(C1=O)C(=O)N(CC(=O)O)c1ccc(Cl)cc12` (stereo unspecified): affinity in data set [1] was put at a Ki of 7.6 nM. The IC50 in data set [2] came out at 21 nM. In data set [4], this compound came in with a microsomal CLint at 3 µM of 26 µL/min/mg. The same compound displayed a pH-dependent lipophilicity (logD) in data set [5] of -0.6. Take `COc1ccc(CN2C(=O)CC3(C2=O)C(=O)N(CCCC(=O)O)c2ccc(Cl)cc23)cc1` (stereo unspecified): the Ki in data set [1] was determined as 960 nM. In data set [1], `O=C(O)CN1C(=O)C2(CC(=O)N(Cc3cccc(Cl)c3)C2=O)c2cc(Cl)ccc21` (stereo unspecified) registered an inhibition constant (Ki) of 68 nM. In data set [2], the IC50 turned out to be 122 nM. As to `O=C(O)CN1C(=O)[C@]2(CC(=O)N(Cc3cc(Cl)ccc3F)C2=O)c2cc(Cl)ccc21`, the Ki in data set [1] was determined as 302 nM. Still for that read-out and setting: then `O=C(O)CN1C(=O)[C@]2(CC(=O)N(Cc3cccc(Cl)c3)C2=O)c2cc(Cl)ccc21`, with 870 nM.

In data set [1], `O=C(O)CCCN1C(=O)C2(CC(=O)N(Cc3ccccc3)C2=O)c2cc(Cl)ccc21` (stereo unspecified) came in with a Ki of 1660 nM.

Compound `COc1cccc(CN2C(=O)CC3(C2=O)C(=O)N(CC(=O)O)c2ccc(Cl)cc23)c1` (stereo unspecified) displayed a Ki in data set [1] of 169 nM. In data set [4], this compound came in with a microsomal CLint at 3 µM above 60 µL/min/mg. Compound `O=C(O)CN1C(=O)[C@]2(CC(=O)N(Cc3ccccc3)C2=O)c2cc(Cl)ccc21` had an inhibition constant (Ki) in data set [1] of 2040 nM. With `O=C(O)CN1C(=O)C2(CC(=O)N(Cc3ccc(Oc4ccccc4)cc3)C2=O)c2cc(Cl)ccc21` (stereo unspecified), the Ki in data set [1] turned out to be 143 nM. With `Cc1noc(-c2ccccc2)c1CN1C(=O)CC2(C1=O)C(=O)N(CC(=O)O)c1ccc(Cl)cc12` (stereo unspecified), in data set [1], the affinity, expressed as Ki, was 5.3 nM. In data set [2], this compound gave an IC50 of 23 nM.

Take `O=C(O)CCCN1C(=O)C2(CC(=O)N(Cc3ccc(Cl)cc3)C2=O)c2cc(Cl)ccc21` (stereo unspecified): in data set [1], the affinity, expressed as Ki, was 758 nM. Moreover, the midpoint of the response in data set [2], the EC50, lay at 5600 nM. For `O=C(O)CN1C(=O)C2(CC(=O)N(Cc3cccc(F)c3F)C2=O)c2cc(Cl)ccc21` (stereo unspecified), the Ki in data set [1] is 25 nM. The IC50 in data set [2] is 296 nM. In data set [1], `O=C(O)CN1C(=O)[C@@]2(CC(=O)N(Cc3ccccc3)C2=O)c2cc(Cl)ccc21` gave a Ki of 81 nM. Same read-out and setting: then `COc1ccc2c(c1)C1(CC(=O)N(Cc3ccccc3)C1=O)C(=O)N2CC(=O)O` (stereo unspecified), with 2740 nM.

In turn, `O=C(O)CN1C(=O)C2(CC(=O)N(Cc3ccoc3)C2=O)c2cc(Cl)ccc21` (stereo unspecified) had a Ki in data set [1] of 318 nM.

`O=C(O)CN1C(=O)C2(CC(=O)N(Cc3cc(F)ccc3F)C2=O)c2cc(Cl)ccc21` (stereo unspecified): affinity in data set [1] was put at a Ki of 21 nM. In data set [3], this compound returned a microsomal CLint at 3 µM of 6 µL/min/mg. In addition, the logD in data set [5] is -0.9. For `CS(=O)(=O)c1ccc(CN2C(=O)CC3(C2=O)C(=O)N(CC(=O)O)c2ccc(Cl)cc23)cc1` (stereo unspecified), affinity in data set [1] was put at a Ki of 1510 nM. On the same count and under the same terms, then `CN(C)C(=O)CN1C(=O)CC2(C1=O)C(=O)N(CC(=O)O)c1ccc(Cl)cc12` (stereo unspecified), with 4670 nM.

Values taken from ChEMBL document CHEMBL1145542, “Discovery of a new class of potent, selective, and orally bioavailable CRTH2 (DP2) receptor antagonists for the treatment of allergic inflammatory diseases” (J Med Chem, 2008).
